DNA FID counter: counter-screen for HCV NS3 helicase inhibitors: DNA intercalator displacement. DNA fluorescent intercalator displacement, fluorescence. inhibition, % at 7.9 µM. 0.17% of 290,000 active; in the data active = inhibition above about 37%;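 also: 0% = vehicle and 100% = reference compound; higher means more ethidium bromide displaced from hairpin DNA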
Wee1 degr inh: blocks degradation of human Wee1 kinase. P30291. HeLa Luc-Wee1K328M stability, luciferase luminescence; 100% = proteasome inhibitor MG132 effect. reporter increase, % at 5 µM. 1.2% of 220,000 active. AID 1321;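 active = activation above the mean of all tested compounds plus 3 SD, set per screening run, cut at about 8.8% in these data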;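 also: cells exposed to compound for 20 h before luminescence read; 0% = DMSO alone and 100% = MG132 at 30 µM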
RBBP9 inhibitor: blocks human serine hydrolase RBBP9 | 0.2% of 220,000 active | AID 1515 | recombinant RBBP9, FP-Rh probe fluorescence polarization | inhibition, % at 7.94 µM | O75884;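 active = inhibition above the campaign mean of all tested compounds plus 3 SD, cut at about 14% in these data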;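 also: plate controls were DMSO wells with RBBP9 for no effect and wells lacking RBBP9 protein for full effect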
Target sequence (O75884 whole entry, looked up): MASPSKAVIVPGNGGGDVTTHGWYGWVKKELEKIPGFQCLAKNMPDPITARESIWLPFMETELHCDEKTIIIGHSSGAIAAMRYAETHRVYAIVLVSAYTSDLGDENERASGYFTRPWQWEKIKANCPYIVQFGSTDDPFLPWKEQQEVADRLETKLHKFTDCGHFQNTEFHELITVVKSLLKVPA
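Material: RBBP9 protein. Amount: RBBP9 at 2.5 µM in dispensed solution, before mixing. Schedule: 30 min then 45 min, 25 °C. Medium: Tris buffer pH 8.0, NaCl, Pluronic. Measured by: fluorescence polarization. Measure: percent inhibition from mP, scaled between DMSO and no-protein wells. Replication: one well per compound.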
Rad51 HR inh: Rad51 (human) homologous recombination inhibition. Q06609. hRad51 DNA strand exchange, fluorescence dequenching. inhibition, % at 10 µM. 0.085% of 200,000 active. AID 1385;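 active = inhibition above 40% at the single screening dose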;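 also: 0% = DMSO control wells and 100% = blanks with heterologous ssDNA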
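Read-out basis: percent inhibition relative to plate controls and blanks / Assay system: human Rad51 nucleoprotein filaments preassembled on unlabelled ssDNA / Timing: filaments 15 min 37 °C, then compound 30 min / Control set: per-plate controls and blanks / Technique: fluorescence dequenching at 485/520 nm / Compound: 10 µM final, single point / Also added: Fluorescein- and BHQ1-tagged 47-mer duplex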
Starred values were filed as active, the others as inactive; . = no result shown. Most compounds without a hit are left out; they make up all but 1.2% or so of the library.

SMILES | DNA FID counter | Wee1 degr inh | RBBP9 inhibitor | Rad51 HR inh
Fc1ccccc1CSc1nc2ncccc2[nH]1 | -4 | 10* | 4 | -7
Cc1ccc(CN2CCNC(=O)C2CC(=O)NCCCn2ncc3ccccc32)o1 (configuration not stated) | -10 | 15* | -8 | 14
CCOC(=O)c1cnc2c(ccc3ccccc32)c1NCCN(C)C | 46* | . | . | .
CC(C)=NNc1nc2c(c(=O)n(C)c(=O)n2C)n1CCc1ccccc1 | -1 | 0 | -12 | .
CCOC(=O)Cc1c(C)nc2c(-c3ccc(Cl)cc3)c[nH]n2c1=O | -29 | 9.8* | -7 | .
CNC(=O)c1c(Cl)cnn1-c1ccc(C)cc1 | -2 | 6 | 4 | -6
CCOC(=O)c1cnc2ccc(OCC)cc2c1NCCN1CCOCC1 | 10 | 0 | -11 | 17
CN(CC(=O)Nc1ccc(N2CCOCC2)cc1)C(=O)CSc1ccc(Br)cc1 | -31 | . | . | .
CN(/C=C/c1c([N+](=O)[O-])c(=O)n(C)c(=O)n1C)c1ccccc1 | -1 | 9.4* | -3 | 9
CC(=O)c1sc2nsc(SCCN3CCOCC3)c2c1N | -9 | 9.0* | 4 | 0
CCc1ccc2oc(=O)cc(CN3CCN(c4ccc(F)cc4)CC3)c2c1 | -8 | 11* | -8 | 3
COc1cc(CNCCCN2CCOCC2)cc(Br)c1OCc1ccc(Cl)cc1 | 42* | -2 | 1 | .
CCCCN(C(=O)NC(=O)Nc1ccccc1C)S(C)(=O)=O | 3 | 29* | -11 | -5
c1ccc(COc2ccc(OCCCCN3CCCCC3)cc2)cc1 | 44* | -2 | -4 | 3
Cc1cc(N)ccc1N1CCCC1 | 6 | -2 | 13 | 60*
CNC[C@@H](Cc1ccccc1)NC[C@@H](CC1CCCCC1)NCCCc1ccccc1 | 38* | . | . | .
Nc1ccc(Sc2ccc([N+](=O)[O-])cc2)cc1 | 6 | 4 | -3 | 24
Nc1[nH]nc2nc3ccccc3cc12 | -5 | -2 | -3 | -1
O=C(O)CCCC(=O)N1CCc2cc(S(=O)(=O)NCc3ccc(F)cc3)ccc21 | -32 | 1 | -10 | -4
CC1(C)OC2CC3C4CC(F)C5=CC(=O)C=CC5(C)C4(F)C(O)CC3(C)C2(C(=O)CO)O1 (configuration not stated) | -14 | . | . | .
COc1ccc(/C=C/C(=O)Oc2cccc(/C=N/NC(=O)c3cccc(F)c3)c2)cc1 | -3 | 14* | -11 | -6
CCOC(=O)CNC(=S)N(CCCN1CCCCC1)Cc1cccs1 | 23 | 9.8* | 2 | -6
Cn1c(/C=C/c2ccc(Cl)cc2)c([N+](=O)[O-])c(=O)n(C)c1=O | -5 | . | . | .
Cc1cccn2c(=O)c3cc(C(=O)NCCN4CCOCC4)c(=N)n(CCN4CCOCC4)c3nc12 | 19 | . | . | .
Cc1ccc(C2(C)NC(=O)N(CC(=O)NCc3ccccc3Cl)C2=O)cc1 (configuration not stated) | -12 | . | . | .
SMILES | DNA FID counter | Wee1 degr inh | RBBP9 inhibitor | Rad51 HR inh
CN(CC(=O)Nc1ccc(N2CCOCC2)cc1)C(=O)CC(c1ccccc1)c1ccccc1 | -34 | 10* | -2 | 9
CCSc1nnc2n1C(C)(C)Cc1ccccc1-2 | -7 | 3 | -6 | .
Cc1ccc(Cl)cc1NC(=O)C[n+]1ccc(Cc2ccc([N+](=O)[O-])cc2)cc1 | 40* | 3 | -9 | -7
CCOC(=O)c1c(SCC(=O)Nc2nccs2)nc(C)c(C)c1C | -36 | . | . | .
Cc1cccc2sc(N(CCCN(C)C)C(=O)c3ccc(C(=O)c4ccccc4)cc3)nc12 | 37.8* | . | . | .
O=c1[nH]c2ccc(NC(=S)Nc3ccc(F)cc3)cc2[nH]1 | 2 | 9.7* | -5 | 19
O=C(O)COn1c(-c2ccccc2)nc2ccc([N+](=O)[O-])cc21 | 7 | 11* | -7 | 3
O=C(c1ccccc1)c1ccc(OCCCCN2CCCCC2)cc1 | 9 | -3 | 4 | 3
Cc1ccc(NC(=O)C2CCN(S(C)(=O)=O)CC2)cc1Cl | -8 | . | . | .
CC(=O)OCC(=O)[C@@]12OC(C)(C)O[C@@H]1C[C@H]1[C@@H]3C[C@H](F)C4=CC(=O)C=C[C@]4(C)[C@@]3(F)[C@@H](O)C[C@@]12C | -8 | 11* | -8 | -15
NS(=O)(=O)c1ccc(CNC(=O)CNC(=O)c2ccc(F)cc2)cc1 | -3 | . | . | .
Cc1cccc(-c2nsc(SCC(=O)NCc3ccco3)n2)c1 | -13 | -1 | -3 | -5
COc1ccc(CCNC(=O)c2cc3c(=O)n4cccc(C)c4nc3n(CCCN3CCOCC3)c2=N)cc1 | 54* | . | . | .
